Active and inactive are the calls of the source. The calls are words filed in the database; no cut-off is given here.
How the values were obtained:
Cytochrome P450 1A2 = target: T1, Cytochrome P450 1A2 (Homo sapiens, UniProt P05177); test: Inhibition of human CYP1A2 expressed in Escherichia coli using ethoxyresorufin as substrate up to 100 uM preincubated for 5 mins followed by NADPH addition measured after 20 mins by HPLC analysis; format: ADME
T1 sequence (P05177 whole entry): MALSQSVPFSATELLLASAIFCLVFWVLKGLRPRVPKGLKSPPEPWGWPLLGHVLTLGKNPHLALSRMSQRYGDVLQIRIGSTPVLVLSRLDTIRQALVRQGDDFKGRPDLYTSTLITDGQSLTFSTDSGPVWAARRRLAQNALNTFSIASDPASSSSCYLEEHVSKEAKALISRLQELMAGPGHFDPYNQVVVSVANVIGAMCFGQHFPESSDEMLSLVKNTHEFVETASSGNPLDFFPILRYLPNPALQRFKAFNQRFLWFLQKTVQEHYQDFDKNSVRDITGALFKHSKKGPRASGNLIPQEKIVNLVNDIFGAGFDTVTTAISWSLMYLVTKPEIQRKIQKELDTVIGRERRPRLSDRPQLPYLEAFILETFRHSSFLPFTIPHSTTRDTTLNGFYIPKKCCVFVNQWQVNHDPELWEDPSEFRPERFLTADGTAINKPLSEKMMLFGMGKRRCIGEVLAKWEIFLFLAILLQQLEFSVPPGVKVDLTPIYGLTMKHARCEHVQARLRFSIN

Cytochrome P450 2C8 = target: T2, Cytochrome P450 2C8 (Homo sapiens, UniProt P10632); test: Inhibition of human CYP2C8 expressed in Escherichia coli using paclitaxel as substrate up to 100 uM preincubated for 5 mins followed by NADPH addition measured after 20 mins by HPLC analysis; format: ADME
T2 sequence (P10632 whole entry): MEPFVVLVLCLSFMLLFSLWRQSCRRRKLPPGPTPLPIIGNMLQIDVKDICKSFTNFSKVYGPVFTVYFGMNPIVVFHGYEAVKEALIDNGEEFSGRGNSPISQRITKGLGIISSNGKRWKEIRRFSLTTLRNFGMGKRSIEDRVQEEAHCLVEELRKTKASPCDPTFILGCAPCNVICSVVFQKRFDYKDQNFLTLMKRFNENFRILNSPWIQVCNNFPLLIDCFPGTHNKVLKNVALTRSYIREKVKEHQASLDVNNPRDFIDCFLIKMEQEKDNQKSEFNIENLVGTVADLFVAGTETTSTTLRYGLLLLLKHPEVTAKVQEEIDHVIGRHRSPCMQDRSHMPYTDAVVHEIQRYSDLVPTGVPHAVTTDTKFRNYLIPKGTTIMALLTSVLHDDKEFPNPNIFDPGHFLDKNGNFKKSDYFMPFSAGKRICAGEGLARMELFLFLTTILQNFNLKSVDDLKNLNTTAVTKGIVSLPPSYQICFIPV

Cytochrome P450 2C9 = Cytochrome P450 2C9 (Homo sapiens, UniProt P11712); test: Inhibition of human CYP2C9 expressed in Escherichia coli using diclofenac as substrate up to 100 uM preincubated for 5 mins followed by NADPH addition measured after 20 mins by HPLC analysis; format: ADME
Chain of Cytochrome P450 2C9 (P11712 whole entry): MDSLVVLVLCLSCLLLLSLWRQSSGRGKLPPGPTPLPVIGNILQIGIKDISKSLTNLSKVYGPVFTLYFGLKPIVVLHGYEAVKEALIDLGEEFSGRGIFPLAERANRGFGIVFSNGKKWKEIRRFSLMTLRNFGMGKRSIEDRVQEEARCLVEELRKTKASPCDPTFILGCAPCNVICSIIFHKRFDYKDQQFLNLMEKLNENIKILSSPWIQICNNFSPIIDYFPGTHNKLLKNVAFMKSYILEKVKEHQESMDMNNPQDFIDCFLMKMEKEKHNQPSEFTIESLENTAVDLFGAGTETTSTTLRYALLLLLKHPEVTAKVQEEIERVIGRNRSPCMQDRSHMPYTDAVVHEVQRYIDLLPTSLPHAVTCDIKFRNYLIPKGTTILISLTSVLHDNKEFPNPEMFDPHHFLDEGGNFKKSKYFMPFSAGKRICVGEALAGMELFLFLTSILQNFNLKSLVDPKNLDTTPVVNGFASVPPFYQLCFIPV

Cytochrome P450 2D6 = Cytochrome P450 2D6 (Homo sapiens, UniProt P10635); test: Inhibition of human CYP2D6 expressed in Escherichia coli using bufuralol as substrate up to 100 uM preincubated for 5 mins followed by NADPH addition measured after 20 mins by HPLC analysis; format: ADME
Chain of Cytochrome P450 2D6 (P10635 whole entry): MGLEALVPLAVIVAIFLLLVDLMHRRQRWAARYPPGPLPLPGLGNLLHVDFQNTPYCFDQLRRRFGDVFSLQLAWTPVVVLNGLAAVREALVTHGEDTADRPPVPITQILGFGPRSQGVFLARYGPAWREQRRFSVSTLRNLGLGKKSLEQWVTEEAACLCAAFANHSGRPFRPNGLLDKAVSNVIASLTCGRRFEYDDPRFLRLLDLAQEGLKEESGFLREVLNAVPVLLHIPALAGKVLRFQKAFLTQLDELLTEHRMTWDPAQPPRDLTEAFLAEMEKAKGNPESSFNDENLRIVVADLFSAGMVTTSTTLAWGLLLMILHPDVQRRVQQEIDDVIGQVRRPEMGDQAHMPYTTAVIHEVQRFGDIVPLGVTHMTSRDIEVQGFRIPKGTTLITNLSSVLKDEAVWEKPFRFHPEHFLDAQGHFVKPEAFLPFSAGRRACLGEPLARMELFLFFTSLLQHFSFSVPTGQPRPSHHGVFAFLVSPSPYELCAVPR

Cytochrome P450 2C19 = Cytochrome P450 2C19 (Homo sapiens, UniProt P33261); test: Inhibition of human CYP2C19 expressed in Escherichia coli using S-mephenytoin as substrate up to 100 uM preincubated for 5 mins followed by NADPH addition measured after 20 mins by HPLC analysis; format: ADME
Chain of Cytochrome P450 2C19 (P33261 whole entry): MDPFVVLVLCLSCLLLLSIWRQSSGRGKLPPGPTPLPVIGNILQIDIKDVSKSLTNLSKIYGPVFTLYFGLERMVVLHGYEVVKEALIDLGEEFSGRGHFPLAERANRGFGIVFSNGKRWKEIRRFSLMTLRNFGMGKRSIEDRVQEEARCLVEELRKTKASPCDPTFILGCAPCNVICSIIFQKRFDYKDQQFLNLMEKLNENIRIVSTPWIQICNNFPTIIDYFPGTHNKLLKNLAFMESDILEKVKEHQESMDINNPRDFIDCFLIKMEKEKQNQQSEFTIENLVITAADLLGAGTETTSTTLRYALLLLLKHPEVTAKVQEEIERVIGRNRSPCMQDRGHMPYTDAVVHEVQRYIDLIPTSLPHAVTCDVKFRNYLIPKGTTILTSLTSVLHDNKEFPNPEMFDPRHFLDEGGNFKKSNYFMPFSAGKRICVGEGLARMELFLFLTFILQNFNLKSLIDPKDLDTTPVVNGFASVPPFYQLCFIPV

Cytochrome P450 3A4 = Cytochrome P450 3A4 (Homo sapiens, UniProt P08684); test: Inhibition of human CYP3A4 expressed in Escherichia coli using midazolam as substrate up to 100 uM preincubated for 5 mins followed by NADPH addition measured after 20 mins by HPLC analysis; format: ADME
Chain of Cytochrome P450 3A4 (P08684 whole entry): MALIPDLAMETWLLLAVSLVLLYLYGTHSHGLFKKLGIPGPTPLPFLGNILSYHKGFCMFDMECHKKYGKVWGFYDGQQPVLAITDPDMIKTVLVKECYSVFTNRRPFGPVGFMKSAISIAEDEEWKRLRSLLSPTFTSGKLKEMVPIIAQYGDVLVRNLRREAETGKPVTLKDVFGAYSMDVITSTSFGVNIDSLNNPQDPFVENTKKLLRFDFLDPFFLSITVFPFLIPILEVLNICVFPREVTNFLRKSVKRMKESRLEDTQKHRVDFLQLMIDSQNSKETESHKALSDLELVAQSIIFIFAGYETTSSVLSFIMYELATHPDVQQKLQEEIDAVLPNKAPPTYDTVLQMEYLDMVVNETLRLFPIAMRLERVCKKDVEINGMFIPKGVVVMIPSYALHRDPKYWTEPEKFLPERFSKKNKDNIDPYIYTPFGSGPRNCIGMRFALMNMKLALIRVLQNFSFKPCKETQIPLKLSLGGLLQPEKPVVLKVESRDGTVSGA

Mus musculus [1] = test: Antidiabetic activity in overnight fasted C57BL/6J mouse assessed as decrease in serum glucose AUC at 3 mg/kg, po administered 0.5 hrs prior to glucose challenge measured up to 240 mins by DPEC-GOD/POD method relative to vehicle-treated control; format: functional; parameters: scale not given: the % may be the effect or the level left
Procedure, shortened: (§1)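 Male C57BL/6J mice fasted overnight with water ad libitum. Dosed orally at 3 mg/kg 0.5 h before the oral glucose load. Serum glucose read by the GOD/POD method at 15–240 min on duplicate samples, then 0–240 min AUC taken. Two-way ANOVA with Bonferroni post test against vehicle. Values are mean SEM.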

Mus musculus [2] = test: Antidiabetic activity in fed db/db hyperglycemic mouse model assessed as decrease in serum glucose AUC at 3 mg/kg, po measured up to 2 hrs by DPEC-GOD/POD method relative to vehicle-treated control; format: functional; parameters: scale not given: the % may be the effect or the level left
Mus musculus [3] = test: Antidiabetic activity in fed db/db hyperglycemic mouse model assessed as decrease in serum glucose AUC at 3 mg/kg, po measured up to 24 hrs by DPEC-GOD/POD method relative to vehicle-treated control; format: functional; parameters: scale not given: the % may be the effect or the level left
Procedure, shortened: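 Fed male-unspecified db/db mice dosed orally at 3 mg/kg, with blood taken at time points up to 24 h. Serum glucose measured promptly by the GOD/POD method on duplicate samples. Glucose AUC compared with vehicle control by two-way ANOVA with Bonferroni post test. Values are mean SEM.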

[4] = Tmax in C57BL/6J mouse at 3 mg/kg, po; format: ADME, organism-based; parameters: dose 3 mg/kg, route oral; details: in vivo
Procedure, shortened: (§2)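 Single 3 mg/kg oral or iv dose to overnight-fasted male C57BL/6J mice (n = 6). Serial EDTA blood sampling at pre-dose and 0.15–48 h post-dose. Plasma separated at 4 °C, stored at -70 °C and analysed by LC–MS/MS on a C18 column. %F derived against iv AUC. Values are mean SD.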

[5] = Cmax in C57BL/6J mouse at 3 mg/kg, po; format: ADME, organism-based; parameters: dose 3 mg/kg, route oral; details: in vivo; procedure, shortened: as §2
[6] = Half life in C57BL/6J mouse at 3 mg/kg, po; format: ADME, organism-based; parameters: dose 3 mg/kg, route oral; details: in vivo; procedure, shortened: as §2
[7] = AUC (0 to infinity) in C57BL/6J mouse at 3 mg/kg, po; format: ADME, organism-based; parameters: time infinity, dose 3 mg/kg, route oral; details: plasma; procedure, shortened: as §2
[8] = Oral bioavailability in C57BL/6J mouse at 3 mg/kg; format: ADME, organism-based; details: in vivo; procedure, shortened: as §2
[9] = AUC in C57BL/6J mouse at 3 mg/kg, iv; format: ADME, organism-based; parameters: dose 3 mg/kg, route intravenous; details: plasma; procedure, shortened: as §2
[10] = Elimination rate constant in C57BL/6J mouse at 3 mg/kg, po; format: ADME, organism-based; parameters: dose 3 mg/kg, route oral; details: in vivo; procedure, shortened: as §2
Mus musculus [11] = test: Antidiabetic activity in overnight fasted C57BL/6J mouse assessed as decrease in serum glucose level at 3 mg/kg, po administered 0.5 hrs prior to glucose challenge measured at 30 to 60 mins by DPEC-GOD/POD method; format: functional, organism-based; parameters: dose 3 mg/kg; procedure, shortened: as §1

| Compound | inhibition (INH) (Cytochrome P450 1A2) | inhibition (INH) (Cytochrome P450 2C8) | inhibition (INH) (Cytochrome P450 2C9) | inhibition (INH) (Cytochrome P450 2D6) | inhibition (INH) (Cytochrome P450 2C19) | inhibition (INH) (Cytochrome P450 3A4) | Activity (Mus musculus [1]) [%] | Activity (Mus musculus [2]) [%] | Activity (Mus musculus [3]) [%] | Tmax [4] [min] | Cmax [5] [ng/mL] | half-life [6] [min] | AUC(0-inf) [7] [ng·h/mL] | bioavailability [8] [%] | AUC [9] [ng·h/mL] | k el [10] [s⁻¹] | Activity (Mus musculus [11]) |
| --- | --- | --- | --- | --- | --- | --- | --- | --- | --- | --- | --- | --- | --- | --- | --- | --- | --- |
| NC[C@H]1CN(CCc2ccc3c(c2)OCO3)C(=O)C[C@@H]1c1cc(F)ccc1F | Not Active | Not Active | Not Active | Not Active | Not Active | Not Active | 38.9 | 38.29 | 20.62 | 16.8 | 420 | 539 | 1010 | 79.5 | 1270 | 3.33e-05 | – |
| N[C@@H](CC(=O)N1CCn2c(nnc2C(F)(F)F)C1)Cc1cc(F)c(F)cc1F [SITAGLIPTIN] | – | – | – | – | – | – | 17.9 | 20.8 | 1.48 | 13.2 | 310 | 93.6 | 560 | 75.7 | 740 | 0.000233 | Active |

Source: ChEMBL document CHEMBL3232926, “Design, synthesis and biological evaluation of novel aminomethyl-piperidones based DPP-IV inhibitors” (Bioorg Med Chem Lett, 2014)
